Most compounds without a hit are left out; they make up all but 2.5% or so of the library.
ABCG2 block: blocks JC-1 efflux by human ABCG2 transporter. Q9UNQ0. IgMXP3 cells, flow cytometry. inhibition, % at 6.6 µM. hit rate 0.1% among 190,000. AID 1325;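 active means inhibition above 80%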
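Test system: IgMXP3 (ABCG2) plus far-red-tagged CCRF-Adr (ABCB1) cells. Reagent: JC-1 dye as substrate. Timing: 10 min exposure at 25 °C with rotation, no wash. Measured by: flow cytometric JC-1 green MFI at 530 nm. Read-out: percent efflux inhibition, scaled nicardipine 100% to DMSO 0%. Control set: nicardipine and DMSO wells.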
ABCB1 inh: inhibitors of human ABCB1 transporter, ABCG2 counter-screen; CCRF-Adr cells, JC-1 efflux, flow cytometry; P08183; hit rate 0.067% among 190,000; inhibition, % at 6.6 µM; AID 1326; in the data active means inhibition above about 40%;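 further: higher value means more JC-1 retained so stronger ABCB1 efflux block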
Target sequence (P08183 whole entry, looked up): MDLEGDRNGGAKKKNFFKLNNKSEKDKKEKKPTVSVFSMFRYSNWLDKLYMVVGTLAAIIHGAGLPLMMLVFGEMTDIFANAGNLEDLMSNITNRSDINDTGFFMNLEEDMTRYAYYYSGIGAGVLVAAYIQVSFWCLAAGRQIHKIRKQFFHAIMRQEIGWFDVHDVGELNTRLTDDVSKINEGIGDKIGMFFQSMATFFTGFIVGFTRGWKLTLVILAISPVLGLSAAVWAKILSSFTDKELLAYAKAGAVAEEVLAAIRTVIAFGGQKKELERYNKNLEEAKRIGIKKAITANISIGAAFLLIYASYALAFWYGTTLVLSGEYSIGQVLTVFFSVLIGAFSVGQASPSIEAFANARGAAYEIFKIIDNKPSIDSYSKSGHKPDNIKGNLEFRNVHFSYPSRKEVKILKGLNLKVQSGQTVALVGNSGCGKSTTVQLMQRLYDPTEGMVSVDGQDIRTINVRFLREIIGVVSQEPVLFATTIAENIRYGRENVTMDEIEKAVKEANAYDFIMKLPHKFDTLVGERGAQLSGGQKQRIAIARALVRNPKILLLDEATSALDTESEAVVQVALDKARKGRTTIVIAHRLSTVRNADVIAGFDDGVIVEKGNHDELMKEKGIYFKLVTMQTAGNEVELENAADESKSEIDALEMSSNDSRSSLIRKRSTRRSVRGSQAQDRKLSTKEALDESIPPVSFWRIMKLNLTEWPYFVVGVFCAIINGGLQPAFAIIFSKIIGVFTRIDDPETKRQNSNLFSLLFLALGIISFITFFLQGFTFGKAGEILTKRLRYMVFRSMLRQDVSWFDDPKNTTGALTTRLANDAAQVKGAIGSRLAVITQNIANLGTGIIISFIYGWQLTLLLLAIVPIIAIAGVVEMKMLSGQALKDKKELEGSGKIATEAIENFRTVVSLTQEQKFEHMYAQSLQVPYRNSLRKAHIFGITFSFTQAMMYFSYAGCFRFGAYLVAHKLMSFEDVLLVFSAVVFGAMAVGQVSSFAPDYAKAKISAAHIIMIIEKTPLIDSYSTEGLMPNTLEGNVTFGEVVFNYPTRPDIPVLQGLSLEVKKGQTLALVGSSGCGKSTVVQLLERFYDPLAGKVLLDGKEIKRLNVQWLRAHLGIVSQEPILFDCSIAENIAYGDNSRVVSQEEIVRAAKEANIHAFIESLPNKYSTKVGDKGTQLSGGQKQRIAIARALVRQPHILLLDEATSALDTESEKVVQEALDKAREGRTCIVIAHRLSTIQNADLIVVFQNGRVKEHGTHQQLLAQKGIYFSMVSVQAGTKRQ
MEKK2 WT-MEK5: raises or lowers MEK5 binding to wildtype human MEKK2 PB1 domain; Q9Y2U5; bead flow cytometry, Alexa488-MEK5 binding to MEKK2 WT; actives lie on both sides; binding response (% of control), % at 10 µM; hit rate 1.1% among 290,000; in the data active means binding response below about 67% or above about 130%
MEKK3 PB1 HTS: modulators (inhibitors or enhancers) of MEK5 binding to human MEKK3 PB1 domain | Q99759 | bead-based flow cytometry, Alexa488-MEK5 binding to MEKK3; actives lie on both sides; 0 = blocked by unlabeled MEK5, 100 = vehicle | binding response (% of control), % at 10 µM | hit rate 1.4% among 290,000;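 active means binding response more than 3 SD above or below the average of its plate-row segment, actives on both sides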;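 further: Alexa488 bead fluorescence after subtracting the streptavidin-only scavenger bead signal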
MEKK2 mut-MEK5: signal of MEK5 binding to mutant human MEKK2 PB1 domain; bead flow cytometry, Alexa488-MEK5 binding to MEKK2 mutant; percent response, % at 10 µM; AID 1530; hit rate 0.35% among 290,000; in the data active means percent response above about 24%, passing the limit was not always enough
Efflux pump mplx: inhibitors of Candida antifungal efflux pumps expressed in yeast | S. cerevisiae Candida pump triplex, Nile Red efflux | inhibition, % at 10 µM | hit rate 0.44% among 330,000 | AID 485275;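 active means plate passing quality check with inhibition over a set limit, or well fluorescence over plate mean plus 4 SD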;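 further: Nile Red retained in pooled yeast measured as flow cytometry median fluorescence; higher means more Nile Red kept so more efflux inhibition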
MEKK2wt confirm: raises or lowers MEK5 binding to wildtype human MEKK2, retest; shares compounds with MEKK3 PB1 HTS; bead flow cytometry, Alexa488-MEK5 binding to MEKK2 WT; actives lie on both sides; binding response (% of control), % at 10 µM; hit rate 2.4% among 5,900; in the data active means binding response below about 16% or above about 210%; inactive means in between
MEKK2mut confirm: signal of MEK5 binding to mutant human MEKK2, retest | hit rate 2% among 5,900 | bead flow cytometry, Alexa488-MEK5 binding to MEKK2 mutant | shares compounds with MEKK3 PB1 HTS | percent response, % at 10 µM | AID 1893; in the data active means percent response mostly above about 71%, no sharp cut-off; inactive means mostly below about 38%;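 further: higher means compound restores mutant binding toward wildtype level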
MEKK3-MEK5 inh: confirmation of inhibitors of MEK5 binding to human MEKK3; shares compounds with MEKK3 PB1 HTS; bead flow cytometry, Alexa488-MEK5 binding to MEKK3; active compounds read low; binding response (% of control), % at 10 µM; hit rate 1.8% among 5,900; AID 1894;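 active means binding response below 72% of control, or above a set upper limit, though filed actives all read lower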;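 further: lower values mean stronger disruption of MEK5 binding to MEKK3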
A number is an active result; 0 = inactive; - = no result shown; [ ] = another dose, or the depositor's remark.

SMILES	ABCG2 block	ABCB1 inh	MEKK2 WT-MEK5	MEKK3 PB1 HTS	MEKK2 mut-MEK5	Efflux pump mplx	MEKK2wt confirm	MEKK2mut confirm	MEKK3-MEK5 inh
COc1ccc(CC(=O)N2CCCC(CNC(=O)c3ccccc3Cl)C2)cc1 (stereo not drawn)	0	0	0	47.0[inhibitor]	0	0	0	0	0
Cc1ccc(N=Cc2sc(O)c3ccccc23)c(C)c1	0	0	135	0	0	0	0	0	0
O=C(CCc1[nH]c2ccccc2c1Sc1ccccc1)NCCO	0	0	0	67[inhibitor]	0	0	0	0	0
Cc1cc(C(=O)c2ccc(Cl)cc2)c(NC(=O)CCl)s1	0	0	0	135	0	0	0	0	0
Cc1cc(NS(C)(=O)=O)c(=O)n(Cc2cccc(F)c2)c1	-	-	20[inhibitor]	0	0	-	0	0	0
COc1ccc(OC)c(N(CC(=O)NCCSCc2ccc(C)cc2)S(C)(=O)=O)c1	-	-	0	0	0	0	-	-	-
CN(C)CCCN(C(=O)CCSc1ccccc1)c1nc2cc3c(cc2s1)OCO3	0	0	153	0	0	0	0	0	0
O=c1o[nH]c(-c2ccccc2)c1-c1ccccc1	-	-	-	-	-	0	-	-	-
CN(C)CCCN(C(=O)CCc1ccccc1)c1nc2ccc(F)cc2s1	0	0	0	129	0	0	0	0	0
CCOC(=O)N1CCN(C(=O)CN(c2ccccc2OC)S(=O)(=O)c2ccc(C)cc2)CC1	0	0	18[inhibitor]	12[inhibitor]	0	0	0	0	0
Cc1sc(NC(=O)c2ccccc2)c(C(c2ccccn2)N2CCN(CCO)CC2)c1C (stereo not drawn)	0	0	0	140.0	0	0	1.0[inhibitor]	0	2.0
COC(=O)c1ccc(C(=O)Nc2ccc3c(c2)C(=O)NC3=O)cc1	-	-	69[inhibitor]	60[inhibitor]	0	0	0	0	0
COc1ccc(S(=O)(=O)Nc2ccc(-c3ccc4nncn4n3)cc2)c(OC)c1	-	-	-	-	-	0	-	-	-
O=C(N/N=C/c1ccsc1)c1ccccn1	0	0	0	0	0	0	-	-	-
N=c1oc2ccc3ccccc3c2cc1-c1nc(-c2ccccc2)cs1	0	0	0	146	0	0	0	0	0
CC(=Nc1ccc(C)c(C)c1)C1=C(O)CSC1=O	0	0	0	0	0	0	-	-	-
CCOC(=O)c1sc2nc(C(C)C)c3c(c2c1N)CC(C)(C)OC3	0	0	0	0	0	0	-	-	-
COc1ccc(-c2cc(CCCC(=O)NCCc3ccccc3)no2)cc1	-	-	-15.0[inhibitor]	0.0[inhibitor]	0	0	0	0	0
O=C(NCC(=O)N(c1cccc(F)c1)C(C(=O)NC1CCCC1)c1cccnc1)c1cccs1 (stereo not drawn)	0	0	0	129.0	0	0	0	0	0
Cc1cc(C)c(C#N)c(SCC(=O)c2cc(C)n(CCc3ccccc3)c2C)n1	0	0	0	0	0	0	-	-	-
Cc1cccc(OCC(=O)NNC(=O)c2ccc3nc[nH]c3c2)c1	-	-	-	-	-	0	-	-	-
O=C(COc1ccc2c(c1)CCC2)N1CCN(c2cccc(C(F)(F)F)c2)CC1	0	0	0	0	0	0	-	-	-
O=C(NCC1CCCO1)c1ccc2c(=O)n(CC3CCCO3)c(=S)[nH]c2c1 (stereo not drawn)	0	0	3.0[inhibitor]	2.0[inhibitor]	0	0	0	0	0
O=C(CN1C(=O)NC2(CCCCCC2)C1=O)NCc1ccccc1Cl	-	-	-	-	-	0	-	-	-
COc1cc(/C=C/c2ccc3cccc(OC)c3n2)c(O)c([N+](=O)[O-])c1	0	0	55[inhibitor]	50[inhibitor]	0	0	0	0	0
SMILES	ABCG2 block	ABCB1 inh	MEKK2 WT-MEK5	MEKK3 PB1 HTS	MEKK2 mut-MEK5	Efflux pump mplx	MEKK2wt confirm	MEKK2mut confirm	MEKK3-MEK5 inh
O=C(NC(=S)NNC(=O)c1cnccn1)c1ccc(Cl)cc1	-	-	-10[inhibitor]	2.0[inhibitor]	0	0	0	0	0
c1ccc(-c2nc(N3CCOCC3)sc2-c2ccccc2)cc1	-	-	0	0	0	0	-	-	-
OC(COc1ccccc1Cl)CN1CCN(CC(O)COc2ccccc2Cl)CC1 (stereo not drawn)	0	0	150	0	35	0	0	0	0
CC1CCCN(S(=O)(=O)c2cc3c4c(c2)C(C)C(=O)N4CCC3)C1 (stereo not drawn)	-	-	0	0	0	0	-	-	-
CC(C)CNC(=O)CSc1nnc2ccccn12	0	0	0	53.0[inhibitor]	0	0	0	0	0
Cc1c(C(=O)c2ccccc2)c(=O)n(C)c(=O)n1C	0	0	0	0	0	0	-	-	-
CC1CC(C)CN(C(=O)Cn2cc(C=O)c3ccccc32)C1 (stereo not drawn)	0	0	0	0	0	0	-	-	-
COC(=O)C1CCN(CCCOc2ccc(CN3CCN(c4ccc([N+](=O)[O-])cc4)CC3)cc2)CC1	0	0	141.0	0	0	0	0	0	0
CS(=O)(=O)N(Cc1ccccc1)c1ccc(C(=O)NCC2CCCO2)cc1 (stereo not drawn)	0	0	0	123.0	0	0	0	0	0
COC(=O)C1=C(C)NC2=C(C(=O)CCC2)C1c1ccc(-c2ccsc2C(=O)OC)o1 (stereo not drawn)	-	-	0	0	0	0	-	-	-
CCCC1=Nc2cc(C(=O)N3CCN(c4ccccn4)CC3)ccc2Sc2ccc(C)cc21	-	-	0	0	0	0	-	-	-
O=C(NC(=S)NCCc1ccccc1)c1cccc(Cl)c1	-	-	0	0	0	0	-	-	-
Cc1cc(C)cc(OCC(=O)NCCc2nc3ccccc3[nH]2)c1	0	0	0	0	0	0	-	-	-
COCCn1c(SCc2ccc(OC)c(F)c2)nc2ccccc2c1=O	0	0	0	156.0	0	0	0	0	0
COc1cc(C(=O)OC(C)c2ccc(F)cc2)ccc1OCC(=O)N1CCOCC1 (stereo not drawn)	-	-	-	-	-	0	-	-	-
COc1cc(OC)cc(C(=O)N[C@H](C(=O)OCC(=O)Nc2ccc(F)c(F)c2F)C(C)C)c1	0	0	0	0	0	0	-	-	-
C=CCNC(=O)c1onc(CSc2cc(C)ccc2C)c1C(=O)O	0	0	0	0	0	0	-	-	-
CCN(CC)C(=O)[C@H]1C[C@H](CC(=O)NCCCOC)C(=O)N2CCc3c([nH]c4cc(CCC(=O)N(C)C)ccc34)[C@]12C	-	-	-	-	-	0	-	-	-
Cc1ccc(NC(=O)NNC(=O)c2cccs2)cc1	0	0	0	71[inhibitor]	0	0	0	0	0
Cn1ncc2c(NNC(=O)c3ccc(Cl)cc3Cl)ncnc21	0	0	0	0	0	0	-	-	-

Source: PubChem BioAssay
